Measurements published in ChEMBL document CHEMBL4842335, “Discovery of penipanoid C-inspired 2-(3,4,5-trimethoxybenzoyl)quinazolin-4(3H)-one derivatives as potential anticancer agents by inhibiting cell proliferation and inducing apoptosis in hepatocellular carcinoma cells” (Eur J Med Chem, 2021).
Where a name gives a salt, the structure may show the parent alone.

Experiments:
[1] = test system: HepG2; test: Cytotoxicity against human HepG2 cells assessed as inhibition of proliferation incubated for 72 hrs by MTT assay; assay type: functional, cell-based; conditions: HepG2, 72 h
Outline: (§1)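 Cells plated at 3×10³/well, grown overnight in DMEM + 10% FBS, then exposed to compounds (DMSO stocks; 0.1% DMSO negative control) for 72 h at 37 °C. MTT (5 mg/mL in PBS, added at 10%) for 4 h, formazan dissolved in DMSO, A570 read. Inhibition = (Ac−As)/(Ac−Ab)×100; IC50 by calculator; ≥3 independent repeats.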

[2] = test system: Bel-7402; test: Cytotoxicity against human Bel-7402 cells assessed as inhibition of proliferation incubated for 72 hrs by MTT assay; assay type: functional, cell-based; conditions: Bel-7402, 72 h; outline: as §1
[3] = test system: A549; test: Cytotoxicity against human A549 cells assessed as inhibition of proliferation incubated for 72 hrs by MTT assay; assay type: functional, cell-based; conditions: A549, 72 h; outline: as §1
[4] = test system: U-251; test: Cytotoxicity against human U251 cells assessed as inhibition of proliferation incubated for 72 hrs by MTT assay; assay type: functional, cell-based; conditions: U-251, 72 h; outline: as §1
[5] = test system: HepG2; test: Cytotoxicity against human HepG2 cells assessed as inhibition rate at 2.5 uM incubated for 72 hrs by MTT assay relative to control; assay type: functional
Outline: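 HepG2 exposed to each compound at 2.5 µM-range single concentration for 72 h at 37 °C after overnight attachment in DMEM + 10% FBS; 0.1% DMSO control. MTT 4 h, DMSO solubilisation, A570; inhibition rate = (Ac−As)/(Ac−Ab)×100.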

| SMILES | IC50 [1] [µM] | IC50 [2] [µM] | IC50 [3] [µM] | IC50 [4] [µM] | inhibition at 2.5 µM [5] [%] |
| --- | --- | --- | --- | --- | --- |
| COc1cc(C(=O)c2nc3ccccc3c(=O)n2Cc2nnc(-c3ccc(C)cc3)o2)cc(OC)c1OC | 10.5 | 8.88 | 47.1 | 27 | 12.6 |
| COc1cc(C(=O)c2nc3ccc(Br)cc3c(=O)[nH]2)cc(OC)c1OC | – | – | – | – | 3.4 |
| COc1cc(C(=O)c2nc3cccc(OC)c3c(=O)[nH]2)cc(OC)c1OC | 9.15 | 7.1 | 15.4 | 19.2 | 10.2 |
| COc1cc(C(=O)c2nc3cccc(F)c3c(=O)[nH]2)cc(OC)c1OC | – | – | – | – | 9.4 |
| O=C(c1ccc(C(F)(F)F)cc1)c1nc2ccccc2c(=O)[nH]1 | > 50 | – | – | – | – |
| O=C(c1nc2ccccc2c(=O)[nH]1)c1ccccc1OC(F)(F)F | > 50 | – | – | – | – |
| COc1cc(C(=O)c2nc3cccc(Cl)c3c(=O)[nH]2)cc(OC)c1OC | – | – | – | – | 3.7 |
| O=C(c1ccc(F)cc1)c1nc2ccccc2c(=O)[nH]1 | > 50 | – | – | – | – |
| COc1cc(C(=O)c2nc3cc([N+](=O)[O-])ccc3c(=O)[nH]2)cc(OC)c1OC | – | – | – | – | 6.9 |
| COc1cc(C(=O)c2nc3ccccc3c(=O)n2C)cc(OC)c1OC | 8.19 | 6.34 | 20.3 | > 100 | 17.4 |
| COc1cc(C(=O)c2nc3cc(Br)ccc3c(=O)[nH]2)cc(OC)c1OC | 7.45 | 4.91 | 7.27 | > 100 | 17.6 |
| O=C(c1ccc(OC(F)(F)F)cc1)c1nc2ccccc2c(=O)[nH]1 | > 50 | – | – | – | – |
| COc1cc(C(=O)c2nc3cc(Cl)ccc3c(=O)[nH]2)cc(OC)c1OC | – | – | – | – | 8.2 |
| COc1ccccc1C(=O)c1nc2ccccc2c(=O)[nH]1 | > 50 | – | – | – | – |
| COc1cc(C(=O)c2nc3c(OC)cccc3c(=O)[nH]2)cc(OC)c1OC | – | – | – | – | 8.1 |
| COc1cc(C(=O)c2nc3cc(F)ccc3c(=O)[nH]2)cc(OC)c1OC | – | – | – | – | 9.7 |
| COc1cc(C(=O)c2nc3ccc([N+](=O)[O-])cc3c(=O)[nH]2)cc(OC)c1OC | – | – | – | – | 8.8 |
| COc1ccc2nc(C(=O)c3cc(OC)c(OC)c(OC)c3)[nH]c(=O)c2c1 | – | – | – | – | 4.2 |
| COc1cc(C(=O)c2nc(Cl)c3ccccc3n2)cc(OC)c1OC | 10.9 | 6.88 | 7.09 | > 100 | 18.4 |
| COc1ccc(C(=O)c2nc3ccccc3c(=O)[nH]2)cc1 | > 50 | – | – | – | – |

| SMILES | IC50 [1] [µM] | IC50 [2] [µM] | IC50 [3] [µM] | IC50 [4] [µM] | inhibition at 2.5 µM [5] [%] |
| --- | --- | --- | --- | --- | --- |
| COc1cc2nc(C(=O)c3cc(OC)c(OC)c(OC)c3)[nH]c(=O)c2cc1OC | – | – | – | – | 5.1 |
| COc1cc(C(=O)c2nc3c(Cl)cccc3c(=O)[nH]2)cc(OC)c1OC | – | – | – | – | 9.2 |
| COc1cc(C(=O)c2nc(OC(C)C)c3ccccc3n2)cc(OC)c1OC | 7.45 | 4.91 | 7.27 | > 100 | 10.8 |
| COc1ccc2c(=O)[nH]c(C(=O)c3cc(OC)c(OC)c(OC)c3)nc2c1 | 10.6 | 4.13 | 12.7 | 13.7 | 43.4 |
| CCOc1nc(C(=O)c2cc(OC)c(OC)c(OC)c2)nc2ccccc12 | 15.6 | 8.29 | > 100 | 10.6 | 32 |
| COc1cccc2c1C(=O)c1c(O)c3c(c(O)c1C2=O)C[C@@](O)(C(=O)CO)C[C@@H]3O[C@H]1C[C@H](N)[C@H](O)[C@H](C)O1 [DOXORUBICIN HYDROCHLORIDE] | 2.21 | 1.28 | – | 0.157 | – |
| COc1cc(C(=O)c2nc3ccc(F)cc3c(=O)[nH]2)cc(OC)c1OC | – | – | – | – | 5.1 |
| COc1cc(C(=O)c2nc3cc(F)c(F)cc3c(=O)[nH]2)cc(OC)c1OC | – | – | – | – | 1.2 |
| COc1cc(C(=O)c2nc3ccccc3c(=O)n2Cc2nnc(-c3ccc(Cl)cc3)o2)cc(OC)c1OC | – | – | – | – | 2.3 |
| COc1cc(C(=O)c2nc3ccccc3c(=O)n2Cc2nnc(-c3ccc(F)cc3)o2)cc(OC)c1OC | 7.07 | 4.86 | 7.66 | 27.5 | 26.3 |
| O=C(c1nc2ccccc2c(=O)[nH]1)c1ccccc1C(F)(F)F | > 50 | – | – | – | – |
| COc1cc(C(=O)c2nc3ccccc3c(=O)n2Cc2nnc(-c3ccco3)o2)cc(OC)c1OC | 7.51 | 8.15 | 4.62 | 15.9 | 34.4 |
| O=C(c1ccc(Cl)cc1)c1nc2ccccc2c(=O)[nH]1 | > 50 | – | – | – | – |
| C#CCn1c(C(=O)c2cc(OC)c(OC)c(OC)c2)nc2ccccc2c1=O | 4.97 | 5.4 | 7.66 | 12.8 | 54.7 |
| O=C(c1ccc(O)cc1)c1nc2ccccc2c(=O)[nH]1 [PENIPANOID C] | > 50 | – | – | – | – |
| COc1cc(C(=O)c2nc3ccc(Cl)cc3c(=O)[nH]2)cc(OC)c1OC | – | – | – | – | 3.4 |
| COc1cc(C(=O)c2nc3cccc(Br)c3c(=O)[nH]2)cc(OC)c1OC | – | – | – | – | 5.1 |
| COc1cc(C(=O)c2nc3c(F)cccc3c(=O)[nH]2)cc(OC)c1OC | – | – | – | – | 6.8 |
| C=CCn1c(C(=O)c2cc(OC)c(OC)c(OC)c2)nc2ccccc2c1=O | 14.1 | 10.7 | 10.5 | 13 | 21 |
| COc1cc(C(=O)c2nc3c(Br)cccc3c(=O)[nH]2)cc(OC)c1OC | – | – | – | – | 1.3 |
